Laboratory results published in ChEMBL document CHEMBL3297742, “Tetrahydronaphthyridine and dihydronaphthyridinone ethers as positive allosteric modulators of the metabotropic glutamate receptor 5 (mGlu₅)” (J Med Chem, 2014).
Converted amounts (≈) assume the structure as drawn.

What was measured:
Rattus norvegicus [1] = assay: Toxicity in Sprague-Dawley rat assessed as motor output at 30 to 100 mg/kg, po after 30 mins by rotarod test; format: organism-based; design: dose 30-100 mg/kg, route oral; conditions: in vivo, 0.5 h
In short: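 Male Sprague–Dawley rats (250–300 g) trained twice on a 20 rpm rotarod (120 s trials); animals below 85 s at baseline were excluded. Rats received 30, 56.6 or 100 mg/kg po in 20% HP-β-CD or vehicle (n = 6) and were tested 30 min later in a 120 s trial; time on the rod was recorded, with a 120 s cutoff.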

Rattus norvegicus [2] = assay: Toxicity in Sprague-Dawley rat assessed as somatomotor nervous system deficit at 100 mg/kg, po measured up to 4 hrs by irwin neurological test; format: organism-based; design: dose 100 mg/kg, route oral; conditions: in vivo
In short: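 Male Sprague–Dawley rats (250–300 g) scored at baseline, then given vehicle (20% HP-β-CD) or 100 mg/kg po (n = 6 each). Modified Irwin battery repeated at 30 min, 1 h and 4 h; each end point scored 0, 1 or 2; significance taken at p ≤ 0.05.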

[3] = Retention time of the compound by LCMS analysis; format: physicochemical
[4] = Ratio of unbound drug level in brain to plasma in rat; format: ADME, cell-free
In short: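 Kp,uu derived from the in vivo brain:plasma ratio and in vitro rat fu,plasma/fu,brain, with the binding values from rat plasma protein and rat brain homogenate binding experiments.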

[5] = target: Metabotropic glutamate receptor 5 (Rattus norvegicus, UniProt P31424); assay: Positive allosteric modulator activity at rat mGlu5 receptor expressed in HEK293 cells assessed as potentiation of glutamate-induced calcium mobilization by fluorescence assay; format: functional, cell-based; conditions: read-out: EC50
In short: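 HEK293 cells stably expressing rat mGlu5, 15000 cells/well, grown overnight, loaded with 1 µM Fluo-4AM for 50 min at 37 °C in HBSS/20 mM HEPES/2.5 mM probenecid pH 7.4. Compound added, then an EC20 of glutamate 140 s later and an EC80 90–120 s after that. Fluorescence over basal normalized to maximal glutamate response (100 µM glutamate); compound at up to 30 µM; ≥3 independent determinations.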

Plasma [6] = assay: Fraction unbound in human plasma; format: ADME, cell-free
Plasma [7] = assay: Fraction unbound in rat plasma; format: ADME, cell-free
[8] = target: Metabotropic glutamate receptor 2 (Rattus norvegicus, UniProt P31421); assay: Positive allosteric modulator activity at rat mGlu2 receptor expressed in HEK293 cells assessed as glutamate-induced GIRK channel-mediated thallium flux treated 140s prior to gluatamate challenge by fluorescence analysis; format: cell-based
In short: (§1)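 HEK293-GIRK cells expressing rat mGlu2, 3, 4, 6, 7 or 8, 15000 cells/well. Vehicle or 10 µM compound added, then 140 s later a glutamate CRC (L-AP4 for mGlu7) in thallium buffer (12 mM thallium sulfate, 10 mM HEPES). Thallium flux through GIRK read by fluorescence.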

[9] = target: Metabotropic glutamate receptor 4 (Rattus norvegicus, UniProt P31423); assay: Positive allosteric modulator activity at rat mGlu4 receptor expressed in HEK293 cells assessed as glutamate-induced GIRK channel-mediated thallium flux treated 140s prior to gluatamate challenge by fluorescence analysis; format: cell-based; in short: as §1
[10] = target: Metabotropic glutamate receptor 6 (Rattus norvegicus, UniProt P35349); assay: Positive allosteric modulator activity at rat mGlu6 receptor expressed in HEK293 cells assessed as glutamate-induced GIRK channel-mediated thallium flux treated 140s prior to gluatamate challenge by fluorescence analysis; format: cell-based; in short: as §1
[11] = target: Metabotropic glutamate receptor 7 (Rattus norvegicus, UniProt P35400); assay: Positive allosteric modulator activity at rat mGlu7 receptor expressed in HEK293 cells assessed as L-AP4-induced GIRK channel-mediated thallium flux treated 140s prior to L-AP4 challenge by fluorescence analysis; format: cell-based; in short: as §1
[12] = target: Metabotropic glutamate receptor 8 (Rattus norvegicus, UniProt P70579); assay: Positive allosteric modulator activity at rat mGlu8 receptor expressed in HEK293 cells assessed as glutamate-induced GIRK channel-mediated thallium flux treated 140s prior to glutamate challenge by fluorescence analysis; format: cell-based; in short: as §1
[13] = Fraction unbound in rat brain; format: ADME, tissue-based
In short: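 Fraction unbound measured by rat brain homogenate binding.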

Cytochrome P450 2C9 = Cytochrome P450 2C9 (Homo sapiens, UniProt P11712); assay: Inhibition of CYP2C9 in human liver microsomes; format: ADME
In short: (§2)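 CYP1A2, 2C9, 2D6 and 3A4 inhibition measured together in a cocktail assay with human liver microsomes and known probe substrates; IC50 determined.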

Cytochrome P450 2D6 = Cytochrome P450 2D6 (Homo sapiens, UniProt P10635); assay: Inhibition of CYP2D6 in human liver microsomes; format: ADME; in short: as §2
Cytochrome P450 3A4 = Cytochrome P450 3A4 (Homo sapiens, UniProt P08684); assay: Inhibition of CYP3A4 in human liver microsomes; format: ADME; in short: as §2
[14] = Kinetic solubility of the compound in buffer at pH 2; format: physicochemical
In short: (§3)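 Kinetic aqueous solubility measured in buffers at pH 2, 4 and 7.4.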

[15] = Kinetic solubility of the compound in buffer at pH 4; format: physicochemical; in short: as §3
[16] = Kinetic solubility of the compound in buffer at pH 7.4; format: physicochemical; in short: as §3
[17] = Solubility of the compound in fasted simulated intestinal fluid at pH 7.2 after 24 hrs; format: ADME; conditions: simulated gi fluid, pH 7.2, 24 h
In short: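 Solubility in fasted simulated intestinal fluid (FaSSIF), pH 7.2.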

[18] = Half life in rat at 1 mg/kg, iv and 10 mg/kg, po; format: ADME, organism-based; conditions: in vivo
In short: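 Rat pharmacokinetics with 1 mg/kg IV and 10 mg/kg PO dosing; oral arm given in 0.5% methyl cellulose (1 mg/mL, noncrossover) to male Sprague–Dawley rats.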

Rattus norvegicus [19] = assay: AUC (0 to 24 hrs) in Sprague-Dawley rat plasma at 10 mg/kg, po; format: ADME, organism-based; design: time < 24 hr, dose 10 mg/kg, route oral; conditions: in vivo
[20] = Cmax in Sprague-Dawley rat at 10 mg/kg, po; format: ADME, organism-based; design: dose 10 mg/kg, route oral; conditions: in vivo
[21] = Tmax in Sprague-Dawley rat at 10 mg/kg, po; format: ADME, organism-based; design: dose 10 mg/kg, route oral; conditions: in vivo
Rattus norvegicus [22] = assay: Reversal of amphetamine-induced hyperlocomotion in Sprague-Dawley rat at 56.6 mg/kg, po administered for 30 mins prior to amphetamine challenge for 60 mins; format: functional
In short: (§4)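 Male Sprague–Dawley rats (250–375 g), food-deprived the evening before, were habituated 30 min in locomotor chambers. They were then dosed po with vehicle (20% HP-β-CD in water, pH 6–7, max 10 mL/kg) or test article, followed 30 min later by amphetamine 1 mg/kg sc, n = 6–8 per group. Photobeam breaks were counted per 5 min over 120 min. Percent reversal used t = 60–120 totals versus the vehicle + amphetamine group, reported as mean ± SE.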

[23] = Drug uptake in Sprague-Dawley rat brain at 56.6 mg/kg, po after 1.5 hrs by LC-MS/MS analysis; format: ADME, organism-based; design: dose 56.6 mg/kg, route oral; conditions: read-out: Drug uptake
In short: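 Male Sprague–Dawley rats (250–375 g), fasted overnight, were dosed orally at 56.6 mg/kg in 20% HP-β-cyclodextrin (pH 6–7) during an amphetamine hyperlocomotion screen. Brain and plasma were taken at 1.5 h. Brain was homogenized in 70:30 2-propanol:water, and samples were diluted in acetonitrile with 50 nM carbamazepine internal standard. Analysis was C18 gradient LC-ESI-MS/MS against a standard curve.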

Rattus norvegicus [24] = assay: Antipsychotic activity in Sprague-Dawley rat assessed as reversal of amphetamine-induced hyperlocomotion at 100 mg/kg, po administered for 30 mins prior to amphetamine challenge for 60 mins; format: functional; in short: as §4

Metabotropic glutamate receptor 8, sequence (P70579 whole entry): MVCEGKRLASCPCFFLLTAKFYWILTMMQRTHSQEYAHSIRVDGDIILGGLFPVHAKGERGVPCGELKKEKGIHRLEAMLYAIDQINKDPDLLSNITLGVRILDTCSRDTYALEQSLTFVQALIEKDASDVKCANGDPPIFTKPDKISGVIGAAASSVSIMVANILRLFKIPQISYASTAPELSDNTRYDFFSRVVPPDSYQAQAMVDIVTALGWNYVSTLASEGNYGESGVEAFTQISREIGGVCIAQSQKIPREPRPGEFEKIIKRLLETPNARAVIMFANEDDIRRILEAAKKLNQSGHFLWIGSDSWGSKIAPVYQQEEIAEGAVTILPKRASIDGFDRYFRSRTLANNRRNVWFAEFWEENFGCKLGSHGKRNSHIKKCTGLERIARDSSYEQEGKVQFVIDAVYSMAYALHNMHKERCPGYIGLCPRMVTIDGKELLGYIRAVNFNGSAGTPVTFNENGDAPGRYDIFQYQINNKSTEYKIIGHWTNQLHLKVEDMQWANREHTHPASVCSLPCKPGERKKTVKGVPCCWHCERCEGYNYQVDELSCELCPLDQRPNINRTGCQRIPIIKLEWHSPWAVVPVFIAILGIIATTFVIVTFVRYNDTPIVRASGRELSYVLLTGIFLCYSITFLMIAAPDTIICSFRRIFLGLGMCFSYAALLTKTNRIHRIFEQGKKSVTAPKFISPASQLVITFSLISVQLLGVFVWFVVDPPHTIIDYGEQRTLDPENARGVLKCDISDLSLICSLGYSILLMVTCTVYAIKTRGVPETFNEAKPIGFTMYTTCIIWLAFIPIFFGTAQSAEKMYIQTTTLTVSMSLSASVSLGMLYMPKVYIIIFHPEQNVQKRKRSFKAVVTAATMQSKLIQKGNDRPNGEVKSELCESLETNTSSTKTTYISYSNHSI
Cytochrome P450 3A4, sequence (P08684 whole entry): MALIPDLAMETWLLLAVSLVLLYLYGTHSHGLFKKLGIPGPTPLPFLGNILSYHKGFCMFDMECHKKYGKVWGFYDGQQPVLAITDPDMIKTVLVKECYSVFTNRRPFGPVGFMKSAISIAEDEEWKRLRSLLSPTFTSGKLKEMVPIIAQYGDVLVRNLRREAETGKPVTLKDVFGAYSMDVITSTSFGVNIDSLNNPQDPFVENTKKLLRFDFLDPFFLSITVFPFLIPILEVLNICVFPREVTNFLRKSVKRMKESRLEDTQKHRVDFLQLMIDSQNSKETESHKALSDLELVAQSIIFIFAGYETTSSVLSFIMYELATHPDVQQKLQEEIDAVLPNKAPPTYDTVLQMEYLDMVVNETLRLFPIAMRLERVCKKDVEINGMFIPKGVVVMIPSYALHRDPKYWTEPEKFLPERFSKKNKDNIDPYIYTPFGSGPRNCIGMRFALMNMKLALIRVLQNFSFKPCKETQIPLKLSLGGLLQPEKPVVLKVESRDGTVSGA
Metabotropic glutamate receptor 2, sequence (P31421 whole entry): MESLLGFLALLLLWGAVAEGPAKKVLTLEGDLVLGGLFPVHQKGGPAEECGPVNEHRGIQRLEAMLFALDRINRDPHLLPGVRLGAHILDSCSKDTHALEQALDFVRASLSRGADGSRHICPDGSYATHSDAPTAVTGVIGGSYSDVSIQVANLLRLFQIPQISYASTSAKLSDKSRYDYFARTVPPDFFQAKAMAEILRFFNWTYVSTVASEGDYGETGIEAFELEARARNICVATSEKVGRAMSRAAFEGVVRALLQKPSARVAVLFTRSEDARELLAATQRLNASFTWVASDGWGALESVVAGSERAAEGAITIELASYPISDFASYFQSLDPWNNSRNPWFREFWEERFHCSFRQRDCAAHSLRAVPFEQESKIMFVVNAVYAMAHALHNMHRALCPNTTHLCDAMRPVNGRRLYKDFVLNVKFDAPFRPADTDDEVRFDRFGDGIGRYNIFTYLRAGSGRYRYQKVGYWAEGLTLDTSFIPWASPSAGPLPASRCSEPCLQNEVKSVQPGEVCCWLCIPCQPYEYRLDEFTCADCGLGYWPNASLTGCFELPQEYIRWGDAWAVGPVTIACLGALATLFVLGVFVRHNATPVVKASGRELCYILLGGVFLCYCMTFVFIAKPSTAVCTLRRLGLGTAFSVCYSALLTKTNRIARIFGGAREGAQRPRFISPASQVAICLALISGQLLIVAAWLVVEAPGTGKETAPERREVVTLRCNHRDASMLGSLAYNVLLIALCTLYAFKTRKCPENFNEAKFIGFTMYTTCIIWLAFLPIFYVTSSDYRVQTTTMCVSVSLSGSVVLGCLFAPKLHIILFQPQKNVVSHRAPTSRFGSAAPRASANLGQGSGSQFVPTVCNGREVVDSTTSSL
Metabotropic glutamate receptor 6, sequence (P35349 whole entry): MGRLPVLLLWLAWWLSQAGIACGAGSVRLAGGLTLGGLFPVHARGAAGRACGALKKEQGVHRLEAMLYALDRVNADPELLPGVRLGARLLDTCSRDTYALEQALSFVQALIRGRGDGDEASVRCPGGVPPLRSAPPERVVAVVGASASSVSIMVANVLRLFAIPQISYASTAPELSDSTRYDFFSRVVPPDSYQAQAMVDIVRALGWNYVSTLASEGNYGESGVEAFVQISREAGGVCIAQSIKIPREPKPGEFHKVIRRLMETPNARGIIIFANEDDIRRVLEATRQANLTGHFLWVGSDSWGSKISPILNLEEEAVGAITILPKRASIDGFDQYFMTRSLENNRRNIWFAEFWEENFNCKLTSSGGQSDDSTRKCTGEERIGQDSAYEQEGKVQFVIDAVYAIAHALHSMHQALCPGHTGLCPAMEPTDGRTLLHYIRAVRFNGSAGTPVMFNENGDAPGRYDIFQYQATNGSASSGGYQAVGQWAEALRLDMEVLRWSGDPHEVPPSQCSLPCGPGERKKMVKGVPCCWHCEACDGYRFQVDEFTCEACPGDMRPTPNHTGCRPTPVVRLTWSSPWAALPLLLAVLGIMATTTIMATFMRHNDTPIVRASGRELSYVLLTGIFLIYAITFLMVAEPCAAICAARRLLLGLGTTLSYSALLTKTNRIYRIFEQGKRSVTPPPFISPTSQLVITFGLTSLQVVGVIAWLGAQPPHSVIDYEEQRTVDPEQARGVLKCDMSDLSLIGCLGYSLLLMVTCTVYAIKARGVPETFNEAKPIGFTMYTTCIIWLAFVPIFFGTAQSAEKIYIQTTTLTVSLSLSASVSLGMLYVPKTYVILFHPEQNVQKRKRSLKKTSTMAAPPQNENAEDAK
Metabotropic glutamate receptor 4, sequence (P31423 whole entry): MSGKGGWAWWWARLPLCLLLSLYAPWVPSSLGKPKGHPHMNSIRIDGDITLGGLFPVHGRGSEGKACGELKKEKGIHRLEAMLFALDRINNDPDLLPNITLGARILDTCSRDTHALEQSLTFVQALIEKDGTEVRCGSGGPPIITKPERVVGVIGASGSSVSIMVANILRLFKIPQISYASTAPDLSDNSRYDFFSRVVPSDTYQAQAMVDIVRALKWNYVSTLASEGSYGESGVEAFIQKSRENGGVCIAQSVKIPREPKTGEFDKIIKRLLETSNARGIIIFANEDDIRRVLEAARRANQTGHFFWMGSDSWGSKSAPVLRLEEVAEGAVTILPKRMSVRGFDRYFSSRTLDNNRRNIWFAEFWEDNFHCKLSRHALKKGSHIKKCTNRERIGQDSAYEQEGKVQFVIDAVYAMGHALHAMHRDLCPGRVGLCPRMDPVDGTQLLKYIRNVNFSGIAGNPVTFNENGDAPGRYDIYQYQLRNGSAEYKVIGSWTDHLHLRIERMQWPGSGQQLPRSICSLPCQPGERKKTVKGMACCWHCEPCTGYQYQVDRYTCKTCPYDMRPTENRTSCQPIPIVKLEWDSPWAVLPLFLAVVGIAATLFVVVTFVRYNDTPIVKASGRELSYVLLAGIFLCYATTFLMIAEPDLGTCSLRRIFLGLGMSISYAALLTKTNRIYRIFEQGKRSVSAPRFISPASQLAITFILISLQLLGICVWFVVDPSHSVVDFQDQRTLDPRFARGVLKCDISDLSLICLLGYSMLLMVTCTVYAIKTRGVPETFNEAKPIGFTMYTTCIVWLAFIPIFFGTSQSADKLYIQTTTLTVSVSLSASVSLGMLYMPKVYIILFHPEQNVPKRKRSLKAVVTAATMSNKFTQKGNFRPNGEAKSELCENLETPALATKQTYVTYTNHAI
Metabotropic glutamate receptor 7, sequence (P35400 whole entry): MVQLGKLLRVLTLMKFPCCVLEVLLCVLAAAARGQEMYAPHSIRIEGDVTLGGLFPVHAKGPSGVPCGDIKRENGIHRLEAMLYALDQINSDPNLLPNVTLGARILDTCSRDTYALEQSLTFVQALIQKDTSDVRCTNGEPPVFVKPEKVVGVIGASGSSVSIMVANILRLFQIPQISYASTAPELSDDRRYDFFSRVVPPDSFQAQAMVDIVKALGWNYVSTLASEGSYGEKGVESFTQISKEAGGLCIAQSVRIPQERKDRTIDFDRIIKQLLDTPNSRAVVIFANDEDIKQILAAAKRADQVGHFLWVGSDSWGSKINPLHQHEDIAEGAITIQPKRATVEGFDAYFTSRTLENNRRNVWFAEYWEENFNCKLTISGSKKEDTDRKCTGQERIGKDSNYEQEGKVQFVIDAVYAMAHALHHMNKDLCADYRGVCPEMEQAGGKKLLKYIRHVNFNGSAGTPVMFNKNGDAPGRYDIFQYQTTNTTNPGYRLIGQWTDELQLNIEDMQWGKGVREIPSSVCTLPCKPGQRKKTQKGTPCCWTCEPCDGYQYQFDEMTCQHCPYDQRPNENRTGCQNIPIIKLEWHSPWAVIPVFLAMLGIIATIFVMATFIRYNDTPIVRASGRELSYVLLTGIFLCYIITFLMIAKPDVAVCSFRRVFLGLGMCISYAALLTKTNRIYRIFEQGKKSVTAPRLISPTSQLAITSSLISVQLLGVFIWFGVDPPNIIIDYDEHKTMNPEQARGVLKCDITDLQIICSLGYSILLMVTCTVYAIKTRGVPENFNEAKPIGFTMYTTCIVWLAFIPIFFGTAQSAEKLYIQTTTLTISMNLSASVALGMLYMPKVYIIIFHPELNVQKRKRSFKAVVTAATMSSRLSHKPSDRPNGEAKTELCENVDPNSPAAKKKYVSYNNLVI

What does the source list for `O=C1NCCc2nc(OCc3cccc(F)c3)ccc21`?
Activity (Rattus norvegicus [1]): Non-toxic; Activity (Rattus norvegicus [2]): Non-toxic; Retention_time [3]: 0.736 min; K(p,uu,brain) [4]: 1.1; EC50 [5]: 0.225 µM; Fu (Plasma [6]): 0.047; Fu (Plasma [7]): 0.034; EC50 [8]: > 10 µM; EC50 [9]: > 10 µM; EC50 [10]: > 10 µM; EC50 [11]: > 10 µM; EC50 [12]: > 10 µM; fraction unbound [13]: 0.02; IC50 (Cytochrome P450 2C9): > 30 µM; IC50 (Cytochrome P450 2D6): > 30 µM; IC50 (Cytochrome P450 3A4): > 30 µM; Kinetic_solubility [14]: 38 µM; Kinetic_solubility [15]: 29 µM; Kinetic_solubility [16]: 28 µM; solubility [17]: 31 µg/mL (≈ 114 µM); half-life [18]: 18 min; AUC (Rattus norvegicus [19]): 6.2 µM·h; Cmax [20]: 3.36 µM; Tmax [21]: 30 min; inhibition in vivo at 56.6 mg/kg (Rattus norvegicus [22]): > 30%; concentration at 1.5 h [23]: 16.6 µM; inhibition in vivo at 100 mg/kg (Rattus norvegicus [24]): 55%
